Measurements taken from ChEMBL document CHEMBL4219167, “Disulfiram-based disulfides as narrow-spectrum antibacterial agents” (Bioorg Med Chem Lett, 2018).
≈ marks a conversion by molar mass, not a printed value.

Assays:
Format in all cases: functional
Staphylococcus aureus [1] = assay: Antibacterial activity against methicillin-resistant Staphylococcus aureus COL after 20 hrs by broth microdilution assay
Staphylococcus aureus [2] = assay: Antibacterial activity against vancomycin-resistant Staphylococcus aureus HIP14300 after 20 hrs by broth microdilution assay; conditions: HIP14300, 20 h
[3] = tested on: Staphylococcus epidermidis; assay: Antibacterial activity against vancomycin-intermediate resistant Staphylococcus epidermidis NRS6 after 20 hrs by broth microdilution assay; conditions: NRS6, 20 h
Streptococcus pyogenes = assay: Antibacterial activity against Streptococcus pyogenes H293 after 20 hrs by broth microdilution assay; conditions: H293, 20 h
Streptococcus agalactiae = assay: Antibacterial activity against Streptococcus agalactiae SGBS005 after 20 hrs by broth microdilution assay; conditions: SGBS005, 20 h
Streptococcus pneumoniae = assay: Antibacterial activity against Streptococcus pneumoniae TCH8431 after 20 hrs by broth microdilution assay; conditions: TCH8431, 20 h
Enterococcus faecium = assay: Antibacterial activity against vancomycin-resistant Enterococcus faecium ATCC 700221 after 20 hrs by broth microdilution assay; conditions: ATCC 700221, 20 h
Method in brief: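 Brain heart infusion broth at 37°C; E. faecium under 5% CO2. Cells at 0.5 McFarland are diluted 1:100 and exposed to serial dilutions (DMSO stocks 1 mM or 1 mg/mL; controls in water).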

[4] = tested on: Staphylococcus epidermidis; assay: Antibacterial activity against vancomycin-intermediate resistant Staphylococcus epidermidis NRS53 after 20 hrs by broth microdilution assay; conditions: NRS53, 20 h

Structure (SMILES): CN[C@H](CC(C)C)C(=O)N[C@H]1C(=O)N[C@@H](CC(N)=O)C(=O)N[C@H]2C(=O)N[C@H]3C(=O)N[C@H](C(=O)N[C@H](C(=O)O)c4cc(O)cc(O)c4-c4cc3ccc4O)[C@H](O)c3ccc(c(Cl)c3)Oc3cc2cc(c3O[C@@H]2O[C@H](CO)[C@@H](O)[C@H](O)[C@H]2O[C@H]2C[C@](C)(N)[C@H](O)[C@H](C)O2)Oc2ccc(cc2Cl)[C@H]1O [VANCOMYCIN]
- MIC (Staphylococcus aureus [1]): 1 µM (≈ 1.45 µg/mL)
- MIC (Staphylococcus aureus [2]): > 32 µM
- MIC [3]: 8 µM (≈ 11.6 µg/mL)
- MIC (Streptococcus pyogenes): ≤ 0.5 µM
- MIC (Streptococcus agalactiae): ≤ 0.5 µM
- MIC (Streptococcus pneumoniae): ≤ 0.5 µM
- MIC (Enterococcus faecium): > 32 µM
- MIC [4]: 8 µg/mL (≈ 5.52 µM)
